{"source": "ChEMBL document CHEMBL3525986", "about": "“Nicotinamide N-oxidation by CYP2E1 in human liver microsomes” (Drug Metab Dispos, 2013)", "proteins": {"B1": {"name": "Cytochrome P450 2E1 (Homo sapiens) (protein)", "chain": "MSALGVTVALLVWAAFLLLVSMWRQVHSSWNLPPGPFPLPIIGNLFQLELKNIPKSFTRLAQRFGPVFTLYVGSQRMVVMHGYKAVKEALLDYKDEFSGRGDLPAFHAHRDRGIIFNNGPTWKDIRRFSLTTLRNYGMGKQGNESRIQREAHFLLEALRKTQGQPFDPTFLIGCAPCNVIADILFRKHFDYNDEKFLRLMYLFNENFHLLSTPWLQLYNNFPSFLHYLPGSHRKVIKNVAEVKEYVSERVKEHHQSLDPNCPRDLTDCLLVEMEKEKHSAERLYTMDGITVTVADLFFAGTETTSTTLRYGLLILMKYPEIEEKLHEEIDRVIGPSRIPAIKDRQEMPYMDAVVHEIQRFITLVPSNLPHEATRDTIFRGYLIPKGTVVVPTLDSVLYDNQEFPDPEKFKPEHFLNENGKFKYSDYFKPFSTGKRVCAGEGLARMELFLLLCAILQHFNLKPLVDPKDIDLSPIHIGFGCIPPRYKLCVIPRS"}}, "substrate": "NC(=O)c1cccnc1", "test": "Drug metabolism in human liver microsomes assessed as CYP2E1-mediated nicotinamide N-oxide formation after 30 mins by HPLC analysis", "assay_type": "ADME", "in_short": "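Pooled human liver microsomes at 1 mg/ml in 0.1 M NaH2PO4, pH 7.4, with 1mM NADPH were preincubated 2 min at 37°C. NAM was added at varied concentrations and run 30 min, then stopped with ice-cold methanol. N-oxide was measured by HILIC HPLC with UV at 254 nm against a standard curve. Km and Vmax came from a Michaelis-Menten nonlinear fit. Triplicates.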", "data": [{"protein": "B1", "values": [{"measurement": "Km", "result": 2980, "unit": "µM"}, {"measurement": "Vmax", "result": "6.01e-05", "unit": "µmol/min/mg"}]}]}
